Assay outcomes as filed in PubChem BioAssay.
A selection: hits, their analogues and other compounds. The true share with any hit is near 2.3%.
NR2E3 ag-1 – inhibitors of NR2E3-RetCOR corepressor binding, primary screen, NR2E3 agonist project, biochemical, TR-FRET, GST-NR2E3, biotin-RetCOR | inhibition of corepressor binding, % at 4.78 µM | Photoreceptor-specific nuclear receptor (Homo sapiens), Q9Y5X4 | 320,000 compounds, 0.12% hits | 1536-well;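 active = percent inhibition above the cutoff of mean plus 3 SD of all tested compounds, set per screening campaign, cut at about 20% in these data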;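 note: 0% = DMSO wells and 100% = biotin wells as full block of FRET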
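System: GST-NR2E3 and biotin-RetCOR proteins; probe or stimulus: 7 nM biotin-RetCOR; doses: compound at 4.8 µM, single dose; schedule: Compound–protein incubation for 5 h at 4 °C; detection: time-resolved FRET; read-out: percent inhibition; controls: biotin wells as high control, 0.6% DMSO wells as low control; format: 1536-well plates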
NR2E3 ag-2 – NR2E3 agonists in two-hybrid cells, primary screen, cell-based, luminescence, CHO-S, Gal4-NCOR/VP16-NR2E3. Photoreceptor-specific nuclear receptor (Homo sapiens), Q9Y5X4. luciferase. inhibition of corepressor binding, % at 3.98 µM. 360,000 compounds, 0.35% hits. AID 602229, 2012;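 active = inhibition above the mean of all tested compounds plus 3 SD, cut at about 70% in these data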;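 note: 0% = DMSO with NR2E3 transfected cells and 100% = cells lacking NR2E3 construct; higher means lower luciferase signal from less NR2E3 corepressor binding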
CHT PAM – CHT positive allosteric modulators, primary screen, cell-based, membrane potential dye, choline EC20; AID 488977, 2010; CHT-expressing cells; active compounds read high; LV-AA mutant CHT in HEK293 cells; B-score at 10 µM; High affinity choline transporter 1 (Homo sapiens), Q9GZV3; 310,000 compounds, 0.49% hits;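 active = initial fluorescence not abnormally high and integrated response B-score, plate-corrected, over 3 SD above library mean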
Target sequence (Q9GZV3 whole entry, looked up): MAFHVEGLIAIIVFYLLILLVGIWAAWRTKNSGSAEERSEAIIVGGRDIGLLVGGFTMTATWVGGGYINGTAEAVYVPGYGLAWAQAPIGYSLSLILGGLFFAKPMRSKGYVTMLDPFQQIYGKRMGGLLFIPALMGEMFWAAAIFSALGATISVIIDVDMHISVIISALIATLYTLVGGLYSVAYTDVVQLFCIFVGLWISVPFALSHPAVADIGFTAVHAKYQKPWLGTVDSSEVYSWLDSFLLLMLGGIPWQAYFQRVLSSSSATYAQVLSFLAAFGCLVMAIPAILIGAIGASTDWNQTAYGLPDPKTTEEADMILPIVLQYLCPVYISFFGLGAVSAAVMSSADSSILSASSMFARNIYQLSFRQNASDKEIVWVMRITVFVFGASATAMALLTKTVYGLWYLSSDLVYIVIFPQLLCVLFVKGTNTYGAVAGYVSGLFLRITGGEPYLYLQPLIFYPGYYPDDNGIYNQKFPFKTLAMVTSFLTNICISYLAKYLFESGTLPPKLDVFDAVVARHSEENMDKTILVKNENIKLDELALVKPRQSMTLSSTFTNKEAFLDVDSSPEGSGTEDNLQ
GalR3 antagonist – GalR3 antagonists in HEK293 cells, primary screen, cell-based, fluorescence readout; Galanin receptor type 3 (Homo sapiens), O60755; HEK293 GalR3-CNG cAMP membrane potential fluorescence; galR3 body fused to GalR1 C-terminus; inhibition, % at 3 µM; 360,000 compounds, 0.44% hits;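 active = inhibition above the screen-wide average plus 3 SD, cut at about 13% in these data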;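 note: forskolin and galanin both at EC90 stimulate the cells; cAMP rise reported by CNG channel membrane potential dye signal; 0% = forskolin plus galanin with DMSO and 100% = forskolin alone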
CHT inh – inhibitors of human choline transporter CHT | B-score at 10 µM | High affinity choline transporter 1 (Homo sapiens), Q9GZV3 | CHT-expressing cells, membrane potential dye, choline response; active compounds read low | 310,000 compounds, 0.86% hits;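 active = B-score over 3 SD under the library average, and starting fluorescence ratio not unusually high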;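 note: choline stimulus applied at its EC90 after an EC20 pre-addition; B-score computed on integrated fluorescence ratio after choline addition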
COUP-TFII inh – NR2F2 transcriptional activity inhibitors, primary screen, cell-based, luciferase reporter, HEK293T, luminescence. COUP transcription factor 2 (Homo sapiens), P24468. HEK293T NGFI-A luciferase reporter. inhibition, % at 8.6 µM. 370,000 compounds, 0.7% hits;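 active = inhibition above a per-plate cutoff, mean inhibition of test wells between control levels plus 3 SD, cut at about 38% in these data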;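 note: cells cotransfected with COUP-TFII expression vector driving the NGFI-A reporter; 0% = median of COUP-TF2 test wells and 100% = reporter-only cells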
Gal4-VP16 ctr – Gal4-VP16 luciferase reporter inhibitors, counter-screen for COUP-TFII antagonist project, cell-based, luminescence, HEK293; inhibition, % at 8.5 µM; 2,500 compounds, 25% hits; shares compounds with COUP-TFII inh; in the data active = inhibition above about 13%
NR2F2 inh conf – NR2F2 transcriptional activity inhibitors, confirmation, cell-based, luciferase reporter, HEK293, triplicate. inhibition, % at 8.5 µM. HEK293 NGFI-A luciferase reporter, luminescence. shares compounds with COUP-TFII inh. 2,500 compounds, 45% hits. AID 687008, 2013;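 active = mean inhibition over three repeats above a set limit taken from the earlier primary screen, cut at about 38% in these data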;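 note: 100% = cells given the luciferase reporter alone without the COUP-TF2 vector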
* marks the source's active call; other numbers are inactive results; i = inactive; . = no result given.

SMILES	NR2E3 ag-1	NR2E3 ag-2	CHT PAM	GalR3 antagonist	CHT inh	COUP-TFII inh	Gal4-VP16 ctr	NR2F2 inh conf
C[n+]1cc2c3c(ccc2c2ccc4cc5c(cc4c21)OCO5)OCO3	.	.	.	-3.9	.	105.8*	95.3*	106.6*
O=C1[C@H]2C[C@@]3(n4ccc5ccccc54)c4ccccc4N(S(=O)(=O)c4ccccc4)[C@H]3N2C(=O)CN1Cc1ccccc1	.	.	.	.	.	-5.0	.	.
CCN1CCN(CCn2c(=S)[nH]c3ccccc3c2=O)CC1	-0.8	7.8	i	-5.5	i	-20.9	.	.
CN1CCN(c2ccc(-c3ccc4ccccc4n3)cc2)CC1	.	86.8*	.	-8.4	.	89.5*	52.0*	90.5*
Cc1ccc(-n2c(SCC(=O)Nc3ccc(Oc4ccccc4)cc3)nnc2-c2cccc(C)c2)cc1	.	.	.	.	.	-4.7	.	.
CC[n+]1c(/C=C/c2ccc(N(C)C)cc2)ccc2ccccc21	-25.4	21.1	i	8.0	i	68.1*	28.9*	91.0*
CC(C)C(C#CC1CC1)N(Cc1ccc2c(c1)OCO2)C(N)=NC(=O)/C=C/c1ccccc1 (stereo not given)	.	.	.	.	.	9.7	.	.
NS(=O)(=O)c1ccc(CCNc2ncnc3sccc23)cc1	3.4	12.5	i	3.5	i	52.8*	-7.7	36.8
COc1cc(CCC(=O)Nc2ccc(C)c(S(=O)(=O)N3CCCCCC3)c2)cc(OC)c1OC	2.3	28.5	.	-4.6	.	53.6*	1.4	25.4
Cc1cc(C)c2c(c1)-c1cc(C)nn1C(c1ccc3c(c1)OCO3)N2 (stereo not given)	0.6	-14.2	i	-1.7	i	-39.7	.	.
CCCC(C)NC(=O)CC1Oc2ccccc2NC1=O (stereo not given)	.	.	.	.	.	-14.6	.	.
Cc1nn(Cc2ccc(Cl)cc2)c(C)c1NC(=O)c1cc(C(C)C)on1	0.8	36.2	i	-8.4	i	44.2*	4.1	22.3
COc1ccccc1N(C)S(=O)(=O)c1ccc(C(=O)Nc2cccc(S(=O)(=O)N3CCOCC3)c2)cc1	.	-2.2	.	-0.2	.	49.9*	4.1	25.6
CCN(CC)CCNC(=O)c1cn(CC)c2ccc(S(=O)(=O)N(C)C3CCCCC3)cc2c1=O	3.5	-2.5	i	5.1	i	11.3	.	.
CCN1CCS/C1=C\C=C\C1=[N+](CC)CCS1	.	13.9	.	15.4*	.	68.1*	11.8	63.6*
CCOC(=O)/C=C1\CN(Cc2cc(OC)c(OC)c(OC)c2)S(=O)(=O)c2ccc(C(F)(F)F)cc21	1.0	15.0	i	-4.8	i	47.7*	-7.7	0.1
CC1Cc2ccccc2N1c1ncnc(N)c1[N+](=O)[O-] (stereo not given)	-0.9	-14.6	i	6.1	i	47.3*	20.7*	34.1
O=C(Nc1nnc(-c2cccs2)o1)c1cccc(Oc2ccccc2)c1	2.2	0.1	i	-0.1	i	18.6	.	.
O=C(NC1=NCCS1)C1COc2ccccc2O1 (stereo not given)	2.5	-60.5	i	-5.7	i	48.8*	18.6*	49.2*
O=C(NCc1ccccc1)OCCN1C(=O)CCC12CCC(c1ccc(Cl)cc1)CC2 (stereo not given)	.	.	.	.	.	7.2	.	.
CC[n+]1ccc(/C=C/c2ccc(N(C)C)cc2)c2ccccc21	.	36.7	.	2.9	.	78.4*	33.7*	88.4*
Oc1c(Br)cc(Cl)cc1C=Nc1ccc(N2CCOCC2)cc1	2.9	9.0	i	5.2	i	6.7	.	.
CCCCNC(=S)NCC(c1ccccc1)c1c[nH]c2ccccc12 (stereo not given)	-4.6	5.3	i	-15.0	i	12.9	.	.
COc1ccc(-c2cn[nH]c2-c2ccc(OCc3ccc([N+](=O)[O-])cc3)cc2O)cc1OC	2.3	3.3	i	0.0	i	38.0*	-7.1	24.8
O=c1[nH]c2c(oc3ccccc32)c(=O)n1Cc1ccccc1	.	-11.0	i	-11.9	i	9.6	.	.
SMILES	NR2E3 ag-1	NR2E3 ag-2	CHT PAM	GalR3 antagonist	CHT inh	COUP-TFII inh	Gal4-VP16 ctr	NR2F2 inh conf
O=C(/C=C/c1cccnc1)/C=C/c1cccnc1	.	5.2	.	-5.8	.	59.2*	37.7*	20.1
CCN(CC)S(=O)(=O)c1ccc(C)c(NC(=S)N2CCN(C/C=C/c3ccccc3)CC2)c1	0.4	21.1	i	0.0	i	42.7*	-9.6	24.2
COc1cc(C=c2c3ccccc3n3c2cc(-c2ccccc2)[n+]3C)cc(OC)c1OC	.	-41.6	.	-5.3	.	38.3*	-0.8	6.9
Nc1cc(=O)[nH]c(SCc2ccc(Cl)cc2Cl)n1	-2.5	11.3	i	3.2	i	48.2*	15.9*	33.8
S=C(NCc1ccc(Cl)cc1)NC1CCN(Cc2ccccc2)CC1	4.7	-25.4	i	11.9	i	51.7*	6.3	19.4
Cc1cccc(C(=O)Nc2sc(C)c(-c3ccccc3)c2C#N)c1	1.5	-160.2	i	1.7	i	-13.5	.	.
O=C(Cc1ccccc1)Nc1ccc(Cl)cn1	-4.2	8.0	i	-6.2	i	-10.3	.	.
Cc1ccc(S(=O)(=O)N(C)C)cc1NC(=O)C(C)NC(C)c1cccs1 (stereo not given)	0.8	8.7	i	-6.1	i	2.3	.	.
Cn1c(SCC(=O)NCCN2CCCCC2)nc2cccnc21	.	.	.	.	.	-4.7	.	.
Cc1ccc(-c2cc3onc(-c4ccccc4)c3c(=O)n2C)cc1	1.9	38.1	i	-2.7	i	43.3*	33.9*	71.9*
C(C#CCCCCCCCCC[n+]1ccccc1)#CCCCCCCCCC[n+]1ccccc1	0.9	58.0	7.65*	.	i	64.9*	16.1*	36.2
